# Test results published in ChEMBL document CHEMBL4602720, “Degradation versus Inhibition: Development of Proteolysis-Targeting Chimeras for Overcoming Statin-Induced Compensatory Upregulation of 3-Hydroxy-3-methylglutaryl Coenzyme A Reductase” (J Med Chem, 2020).
# The source made the active and inactive calls. The calls are words filed in the database; no cut-off is given here.
# Legend:
# [1] = molecular target: T1, Protein cereblon/3-hydroxy-3-methylglutaryl-coenzyme A reductase (Cricetulus griseus) (UniProt P00347+G3H338); test: (§1) Protac activity at CRBN/HMGCR in Insig-1/Insig-2 deficient Chinese hamster SRD15 cells assessed as induction of HMGCR degradation after 16 hrs by immunoblotting analysis
# Outline: (§2)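 SRD15 cells treated with compound at varying concentrations for 16 h, final DMSO ≤0.1%; RIPA lysates (Lowry protein) immunoblotted for HMGCR, densitometry normalized to actin, DMSO set to 1; DC50 = concentration giving 50% loss versus DMSO, fitted to dose-response curve, mean of 3 independent experiments.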
# [2] = molecular target: T2, Protein cereblon/3-hydroxy-3-methylglutaryl-coenzyme A reductase (Cricetulus griseus, UniProt P00347+G3H338); test: as §1; outline: as §2
# T2 sequence (P00347 whole entry): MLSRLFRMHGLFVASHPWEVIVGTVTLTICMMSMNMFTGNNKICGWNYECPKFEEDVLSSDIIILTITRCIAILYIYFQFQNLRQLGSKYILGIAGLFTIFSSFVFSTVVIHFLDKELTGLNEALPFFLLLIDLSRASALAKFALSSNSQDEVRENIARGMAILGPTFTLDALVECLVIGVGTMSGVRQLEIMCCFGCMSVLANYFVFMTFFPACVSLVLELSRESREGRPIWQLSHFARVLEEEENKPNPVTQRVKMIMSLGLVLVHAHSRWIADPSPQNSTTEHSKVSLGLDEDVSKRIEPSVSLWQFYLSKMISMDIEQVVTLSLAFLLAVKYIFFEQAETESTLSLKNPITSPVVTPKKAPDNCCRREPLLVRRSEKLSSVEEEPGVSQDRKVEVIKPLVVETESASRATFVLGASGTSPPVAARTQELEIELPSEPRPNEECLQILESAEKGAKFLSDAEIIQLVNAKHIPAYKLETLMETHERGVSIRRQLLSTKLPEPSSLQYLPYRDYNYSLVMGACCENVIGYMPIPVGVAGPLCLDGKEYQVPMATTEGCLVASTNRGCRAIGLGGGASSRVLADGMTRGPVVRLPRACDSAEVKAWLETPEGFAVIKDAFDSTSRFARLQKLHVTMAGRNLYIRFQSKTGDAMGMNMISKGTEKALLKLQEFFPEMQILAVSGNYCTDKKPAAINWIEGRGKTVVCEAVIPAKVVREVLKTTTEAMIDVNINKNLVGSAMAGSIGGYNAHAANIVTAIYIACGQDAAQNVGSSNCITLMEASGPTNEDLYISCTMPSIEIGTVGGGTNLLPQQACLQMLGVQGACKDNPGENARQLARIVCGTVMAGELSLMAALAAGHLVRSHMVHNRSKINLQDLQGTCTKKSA
# T2 sequence (G3H338 whole entry): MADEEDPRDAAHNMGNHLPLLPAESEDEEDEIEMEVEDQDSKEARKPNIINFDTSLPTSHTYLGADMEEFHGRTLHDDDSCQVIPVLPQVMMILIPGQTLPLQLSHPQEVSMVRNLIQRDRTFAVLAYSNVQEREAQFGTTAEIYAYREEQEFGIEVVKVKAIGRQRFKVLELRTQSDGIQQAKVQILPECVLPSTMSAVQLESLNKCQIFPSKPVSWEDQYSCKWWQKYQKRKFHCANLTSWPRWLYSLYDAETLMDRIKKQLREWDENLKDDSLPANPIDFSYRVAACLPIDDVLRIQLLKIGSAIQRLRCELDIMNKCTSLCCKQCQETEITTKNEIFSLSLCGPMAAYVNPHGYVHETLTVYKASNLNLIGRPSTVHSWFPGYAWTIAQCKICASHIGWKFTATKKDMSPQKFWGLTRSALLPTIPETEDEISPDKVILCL
# [3] = molecular target: T1, Protein cereblon/3-hydroxy-3-methylglutaryl-coenzyme A reductase (Cricetulus griseus); test: Protac activity at CRBN/HMGCR in Insig-1/Insig-2 deficient Chinese hamster SRD15 cells assessed as HMGCR level at 0.1 uM after 16 hrs by immunoblotting analysis (reference value: 1)
# Outline: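 Dose-response in SRD15 cells in Medium A with 5% FBS, 16 h treatment, DMSO final 0.1% or lower. RIPA lysates immunoblotted for HMGCR. HMGCR densitometry normalized to actin, with the DMSO group set to 1. Three repeats. DC50 is taken from a dose-response fit of the semi-quantitative blots, mean of 3 independent experiments.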
# [4] = molecular target: T1, Protein cereblon/3-hydroxy-3-methylglutaryl-coenzyme A reductase (Cricetulus griseus); test: Protac activity at CRBN/HMGCR in Insig-1/Insig-2 deficient Chinese hamster SRD15 cells assessed as induction of HMGCR degradation at 1 uM preincubated for 16 hrs followed by addition of proteasome inhibitor MG132 and further incubated for 3 hrs by Western blot analysis
# Outline: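 SRD15 cells treated with 1 μM degrader for 16 h, then for 3 h with 10 μM MG132 or with MLN-4924 at the indicated concentrations. HMGCR by immunoblot.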
# [5] = molecular target: T1, Protein cereblon/3-hydroxy-3-methylglutaryl-coenzyme A reductase (Cricetulus griseus); test: Protac activity at human Flag-tagged CRBN YW/AA mutant /T7-tagged HMGCR transfected in Insig-1/Insig-2 deficient Chinese hamster SRD15 cells assessed as induction of HMGCR degradation at 0.01 to 1 uM after 16 hrs by immunoblotting analysis
# [6] = molecular target: Protein cereblon/3-hydroxy-3-methylglutaryl-coenzyme A reductase (Homo sapiens) (UniProt P04035+Q96SW2); test: Protac activity at CRBN/HMGCR in human Huh7 cells assessed as induction of HMGCR degradation at 0.01 to 1 uM after 16 hrs by Western blot analysis; assay type: cell-based; conditions: Huh-7
# Chain of Protein cereblon/3-hydroxy-3-methylglutaryl-coenzyme A reductase (Homo sapiens) (P04035 whole entry, looked up): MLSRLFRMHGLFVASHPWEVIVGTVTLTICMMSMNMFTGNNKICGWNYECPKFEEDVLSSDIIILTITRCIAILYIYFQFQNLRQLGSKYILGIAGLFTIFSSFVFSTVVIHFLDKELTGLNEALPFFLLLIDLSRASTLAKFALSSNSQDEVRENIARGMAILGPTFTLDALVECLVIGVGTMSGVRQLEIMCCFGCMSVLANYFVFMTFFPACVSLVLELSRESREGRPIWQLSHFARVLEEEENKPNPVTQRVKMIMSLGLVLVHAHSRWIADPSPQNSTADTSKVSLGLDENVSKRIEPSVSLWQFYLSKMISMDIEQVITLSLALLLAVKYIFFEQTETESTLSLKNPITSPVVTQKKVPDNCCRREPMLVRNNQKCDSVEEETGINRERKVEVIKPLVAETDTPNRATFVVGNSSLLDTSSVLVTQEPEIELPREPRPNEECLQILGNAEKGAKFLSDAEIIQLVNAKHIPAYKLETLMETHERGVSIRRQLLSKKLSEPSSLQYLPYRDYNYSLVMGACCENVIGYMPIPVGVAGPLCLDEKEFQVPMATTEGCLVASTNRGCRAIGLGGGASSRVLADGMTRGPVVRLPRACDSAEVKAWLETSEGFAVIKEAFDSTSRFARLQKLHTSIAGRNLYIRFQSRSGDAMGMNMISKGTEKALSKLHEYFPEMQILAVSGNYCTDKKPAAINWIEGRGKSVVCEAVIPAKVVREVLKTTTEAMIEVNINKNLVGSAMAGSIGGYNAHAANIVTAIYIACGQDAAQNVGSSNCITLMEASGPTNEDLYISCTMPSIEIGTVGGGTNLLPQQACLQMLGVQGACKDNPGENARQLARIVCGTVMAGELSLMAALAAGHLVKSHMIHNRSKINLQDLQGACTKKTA
# Chain of Protein cereblon/3-hydroxy-3-methylglutaryl-coenzyme A reductase (Homo sapiens) (Q96SW2 whole entry, looked up): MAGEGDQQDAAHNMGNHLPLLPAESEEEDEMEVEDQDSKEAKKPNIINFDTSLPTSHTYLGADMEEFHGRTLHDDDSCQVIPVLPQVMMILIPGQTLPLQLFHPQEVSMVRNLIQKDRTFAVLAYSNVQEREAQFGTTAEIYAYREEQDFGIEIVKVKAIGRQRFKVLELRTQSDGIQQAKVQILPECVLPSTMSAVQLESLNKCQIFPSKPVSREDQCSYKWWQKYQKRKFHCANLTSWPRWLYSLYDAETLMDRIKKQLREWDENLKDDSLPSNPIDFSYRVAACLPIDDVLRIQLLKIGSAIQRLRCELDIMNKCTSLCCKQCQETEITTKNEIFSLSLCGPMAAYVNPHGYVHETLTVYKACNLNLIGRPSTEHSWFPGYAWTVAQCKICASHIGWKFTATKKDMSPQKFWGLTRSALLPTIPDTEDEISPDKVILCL
smiles,measurement,setting,value
CC(C)c1c(C(=O)Nc2ccccc2)c(-c2cccc(OCCCc3cn(CCOCCOCCOCCOCCNc4cccc5c4C(=O)N(C4CCC(=O)NC4=O)C5=O)nn3)c2)c(-c2ccc(F)cc2)n1CC[C@@H](O)C[C@@H](O)CC(=O)O (stereo partly specified),Activity,[1],Dose-dependent effect
same,DC50,[2],100 nM
same,fold change (FC),[3],0.6
same,Activity,[4],inactive
same,Activity,[5],inactive
same,Activity,[6],Active
